# Measured values taken from publication PMC5616206 (Toxicology Reports, 2016).
# Entries after “also recorded” stand apart in the source; their conditions may differ.
# Key:
# [1] = In vitro metabolism by human liver microsomes; format: in vitro ADME; details: S807 incubation, relative to S807 at time = 0
# [2] = In vitro metabolism by rat liver microsomes; format: in vitro ADME, Sprague-Dawley rat; details: S807 incubation, relative to S807 at time = 0
# [3] = tested on: Sprague-Dawley Rats; experiment: 21-day dose-range finding toxicity study on S807; format: in vivo, Crl:CD(SD)IGS BR rats; details: 50, 100, 200 mg/kg bw/day food ad-mix, 21 days
# Method in brief: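 Dose-range finder for the 90-day study. Crl:CD(SD)IGS BR rats, 5/sex/group, received the test compound continuously in the diet at 50, 100 or 200 mg/kg bw/day for 21 days. One group of 5/sex served as control and received the vehicle diet.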
# [4] = tested on: Chinese hamster ovary cells (CHO-WBL); experiment: In vitro chromosome aberration test, CHO-WBL cells; format: cell-based
# [5] = tested on: S. typhimurium strains TA98, TA100, TA1535, TA1537 and E. coli strain WP2 uvrA; experiment: Bacterial reverse mutation test; format: cell-based; details: 21–5000 μg/plate, plate incorporation and pre-incubation, ±S9
# Method in brief: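 The assay followed OECD Guideline 471 and used S. typhimurium TA98, TA100, TA1535 and TA1537 and E. coli WP2 uvrA. It was run with and without S9 from livers of Aroclor 1254-treated Sprague-Dawley rats. One compound was tested at 21–5000 μg/plate by plate incorporation and pre-incubation. The other was tested at 50–5000 μg/plate in an initial toxicity-mutation test and a confirmatory mutation test.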
# [6] = Dietary exposure estimates; design: species or system human
# [7] = In vivo metabolism of S807 in rats; design: species or system Sprague-Dawley rats; details: male and female pooled rat plasma, 1 h post dose, 200 mg/kg bw oral
# [8] = tested on: Male Swiss albino (CD-1) mice, bone marrow PCEs; experiment: In vivo micronucleus assay in mice, S807
# Method in brief: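 Swiss Albino (CD-1) mice received a single intraperitoneal injection of the test compound as a DMSO solution (132 mg/mL). Range finding used 3/sex/group at 500, 1000 or 2000 mg/kg bw, then added groups at 800 (3/sex) and 700 (3 males). The definitive phase used 175, 350 and 700 mg/kg bw, 21 animals/group. Readouts were bone-marrow mnPCE incidence and PCE/total erythrocyte ratio versus vehicle. Cyclophosphamide was the positive control.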
# [9] = tested on: Sprague-Dawley Rats; experiment: 13-week subchronic toxicity study on S807; format: in vivo, Crl:CD(SD)IGS BR rats; details: 2, 10, 20 mg/kg bw/day food ad-mix, 13 weeks
# Method in brief: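 Crl:CD(SD)IGS BR rats, 20/sex/group, were given the test compound in the diet at 0 (control), 2, 10 or 20 mg/kg bw/day for 93 consecutive days.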
# [10] = Pharmacokinetics of S807 in rats, single iv or oral dose; format: in vivo, Sprague-Dawley rats; details: for AUC(0-t) / Cmax / Tmax / Vd / half-life / clearance / bioavailability: Sprague-Dawley, rat, plasma; for clearance: CL (clearance), iv 1 mg/kg bw; for AUClast Ratio / Cmax Ratio: vs 20 mg/kg bw dose
# Method in brief: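 Sprague-Dawley rats, 4/sex, received a 1 mg/kg bw IV bolus in 20% PEG400/10% ethanol/2% DMSO/68% saline. Sampling was via jugular cannula at pre-dose and 2 min to 8 h. Oral groups (4/sex/group) were gavaged once with 20, 50 or 200 mg/kg bw in 1% methylcellulose and sampled from 15 min to 24 h. Plasma was assayed for parent and metabolites.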
# [11] = oral gavage 20 mg/kg bw, female
# [12] = oral gavage 50 mg/kg bw, female
# [13] = oral gavage 200 mg/kg bw, female
compound,measurement,setting,value
"CCCC(CCC)NC(=O)c1ccc2c(c1)OCO2 [S807, N-(heptan-4-yl)benzo[d][1,3]dioxole-5-carboxamide]",% MS (EIC) Peak Area,[1]; 10 min,89.4%
same,% MS (EIC) Peak Area,[1]; 20 min,80.8%
same,% MS (EIC) Peak Area,[1]; 60 min,65.0%
same,% MS (EIC) Peak Area,[2]; 10 min,70.0%
same,% MS (EIC) Peak Area,[2]; 20 min,34.0%
same,Findings,[3],Lower bw gain in females at 200 mg/kg bw/day; increased liver weight in females at 100 and 200 mg/kg bw/day; histomorphological changes in livers of both male and females at all doses
same,NOEL,[3],< 50 mg/kg bw/day
same,"Chromosome aberration (in vitro), Result","[4]; 21–5000 μg/mL, 3 h −S9, 3 h +S9, 18 h −S9",did not induce chromosomal aberrations; also recorded: Negative
same,test article concentration with precipitate in the cell cultures,[4]; all conditions,≥ 62 µg/mL
same,"Reverse mutation (in vitro), Result",[5],not mutagenic; also recorded: Negative
same,NOEL as times the estimated dietary exposure (mTAMDI),[6]; NOEL 20 mg/kg bw/day,2560 times
same,"margin of safety, NOEL vs estimated use",[6]; NOEL 20 mg/kg bw/day vs 4.9 μg/kg bw/day,> 4000 fold
same,MS (EIC) Peak Area,[7],"29,000,000 cps"
same,"Micronucleus formation (in vivo), Result","[8]; 175, 350, 700 mg/kg bw (ip)",neither clastogenic nor aneugenic; also recorded: Negative
same,dose groups with deaths within 48 h of treatment,"[8]; range finding, ip",≥ 800 mg/kg bw
same,Findings,[9],No test-article related findings
same,NOEL,[9],20 mg/kg bw/day
same,AUC(0-t),"[10]; female, iv, 1 mg/kg",342 ± 81.4 ng·h/mL
same,Cmax,"[10]; female, iv, 1 mg/kg",949 ± 222 ng/mL
same,Tmax,"[10]; female, iv, 1 mg/kg",0.033 h
same,Vd,"[10]; female, iv, 1 mg/kg",5.61 L/kg
same,half-life,"[10]; female, iv, 1 mg/kg",3.02 ± 0.92 h
same,clearance,"[10]; female, iv, 1 mg/kg, female rat",47.2 mL/min/kg
same,AUC(0-t),"[10]; female, po, 20 mg/kg",166 ± 72.2 ng·h/mL
same,Cmax,"[10]; female, po, 20 mg/kg",187 ± 87.6 ng/mL
same,Tmax,"[10]; female, po, 20 mg/kg",0.25 h
same,bioavailability,"[10]; female, po, 20 mg/kg",2.43%
same,half-life,"[10]; female, po, 20 mg/kg",1.07 ± 0.67 h
same,AUC(0-t),"[10]; female, po, 50 mg/kg",1410 ± 1020 ng·h/mL
same,Cmax,"[10]; female, po, 50 mg/kg",529 ± 379 ng/mL
same,Tmax,"[10]; female, po, 50 mg/kg",1 h
same,bioavailability,"[10]; female, po, 50 mg/kg",8.25%
same,half-life,"[10]; female, po, 50 mg/kg",1.17 ± 0.16 h
same,AUC(0-t),"[10]; female, po, 200 mg/kg",108000 ± 27900 ng·h/mL
same,Cmax,"[10]; female, po, 200 mg/kg",9150 ± 2410 ng/mL
same,Tmax,"[10]; female, po, 200 mg/kg",3 h
same,bioavailability,"[10]; female, po, 200 mg/kg",158%
same,half-life,"[10]; female, po, 200 mg/kg",2.62 ± 0.2 h
same,CL as % of hepatic blood flow,"[10]; iv, females",85.5%
same,CL as % of hepatic blood flow,"[10]; iv, males",55.6%
same,AUC(0-t),"[10]; male, iv, 1 mg/kg",491 ± 33.3 ng·h/mL
same,Cmax,"[10]; male, iv, 1 mg/kg",1110 ± 237 ng/mL
same,Tmax,"[10]; male, iv, 1 mg/kg",0.033 h
same,Vd,"[10]; male, iv, 1 mg/kg",4.63 L/kg
same,half-life,"[10]; male, iv, 1 mg/kg",3.02 ± 0.24 h
same,clearance,"[10]; male, iv, 1 mg/kg, male rat",30.7 mL/min/kg
same,AUC(0-t),"[10]; male, po, 20 mg/kg",182 ± 70.5 ng·h/mL
same,Cmax,"[10]; male, po, 20 mg/kg",174 ± 95.1 ng/mL
same,Tmax,"[10]; male, po, 20 mg/kg",0.313 h
same,bioavailability,"[10]; male, po, 20 mg/kg",1.85%
same,half-life,"[10]; male, po, 20 mg/kg",1.14 ± 0.35 h
same,AUC(0-t),"[10]; male, po, 50 mg/kg",4890 ± 4960 ng·h/mL
same,Cmax,"[10]; male, po, 50 mg/kg",1270 ± 1170 ng/mL
same,Tmax,"[10]; male, po, 50 mg/kg",1.5 h
same,bioavailability,"[10]; male, po, 50 mg/kg",19.9%
same,half-life,"[10]; male, po, 50 mg/kg",1.83 ± 0.61 h
same,AUC(0-t),"[10]; male, po, 200 mg/kg",101000 ± 19500 ng·h/mL
same,Cmax,"[10]; male, po, 200 mg/kg",10500 ± 937 ng/mL
same,Tmax,"[10]; male, po, 200 mg/kg",4 h
same,bioavailability,"[10]; male, po, 200 mg/kg",103%
same,half-life,"[10]; male, po, 200 mg/kg",2.49 ± 0.07 h
same,AUClast Ratio,[10]; [11],1
same,Cmax Ratio,[10]; [11],1
same,AUClast Ratio,"[10]; oral gavage 20 mg/kg bw, male",1
same,Cmax Ratio,"[10]; oral gavage 20 mg/kg bw, male",1
same,AUClast Ratio,[10]; [12],8.49
same,Cmax Ratio,[10]; [12],2.83
same,AUClast Ratio,"[10]; oral gavage 50 mg/kg bw, male",26.9
same,Cmax Ratio,"[10]; oral gavage 50 mg/kg bw, male",7.30
same,AUClast Ratio,[10]; [13],651
same,Cmax Ratio,[10]; [13],48.9
same,AUClast Ratio,"[10]; oral gavage 200 mg/kg bw, male",555
same,Cmax Ratio,"[10]; oral gavage 200 mg/kg bw, male",60.3
